From ChEMBL document CHEMBL4138193, “Novel indole and triazole based hybrid molecules exhibit potent anti-adipogenic and antidyslipidemic activity by activating Wnt3a/β-catenin pathway” (Eur J Med Chem, 2018)
The source made the active and inactive calls. The rule behind the calls is not given here.

Assays:
[1] = system: Syrian golden hamster; experiment: Induction of reverse cholestrol transport in high fat diet-induced dyslipidemia Syrian Golden hamster model assessed as reduction in weight gain at 100 mg/kg, po administered for 1 week; type: functional, organism-based; conditions: Mesocricetus auratus
Summary of the method: (§1)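 Male Syrian Golden hamsters on 45% kCal HFD, dosed 100 mg/kg p.o. in 0.5% NaCMC for one week, 4 per group. Food intake and body weight recorded daily. At the end, animals were saline-perfused and liver and eWAT were excised and weighed. Paraffin sections stained with H&E and imaged at 20x.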

[2] = system: Syrian golden hamster; experiment: Induction of reverse cholestrol transport in high fat diet-induced dyslipidemia Syrian Golden hamster model assessed as increase in SCARB1 mRNA expression in liver at 100 mg/kg, po administered for 1 week by qRT-PCR analysis; type: functional, organism-based; conditions: Mesocricetus auratus
[3] = system: 3T3-L1; experiment: Anti-adipogenic activity in mouse differentiated 3T3L1 cells assessed as inhibition of adipogenesis at 20 uM after 20 mins by Oil Red O staining based assay; type: functional
Summary of the method: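 3T3-L1 preadipocytes given 20 µM compound with differentiation media. Oil red O stain (20 min) extracted, absorbance at 492 nm measured against MDI+ control, n=3, mean ± SD, Student t test.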

[4] = system: 3T3-L1; experiment: Anti-adipogenic activity in mouse 3T3L1 cells assessed as reduction in lipid accumulation at early differentiation stage at 20 uM measured up to 3 days by Oil Red O staining based leica microscopy; type: functional, cell-based
Summary of the method: (§2)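 3T3-L1 or C3H10T1/2 cells given 20 µM compound in differentiation media for varied time periods, then stained with Oil red O. Imaged by microscopy at 10x, representative of three independent experiments.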

[5] = system: C3H 10T1/2; experiment: Anti-adipogenic activity in mouse C3H10T1/2 cells assessed as reduction in lipid accumulation at early differentiation stage at 20 uM measured up to 3 days by Oil Red O staining based leica microscopy; type: functional, cell-based; summary of the method: as §2
[6] = system: 3T3-L1; experiment: Cell cycle arrest in mouse 3T3L1 cells assessed as reduction in accumulation at S phase at 10 to 20 uM after 16 hrs by propidium iodide-staining based flow cytometry; type: functional
Summary of the method: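 Confluent 3T3-L1 preadipocytes given differentiation medium (0.5 mM IBMX, 5 µg/ml insulin, 250 nM dexamethasone) with 10 or 20 µM for 16 and 24 hr. Cells trypsinized, fixed in ice-cold 70% ethanol for 2 hr, stained with propidium iodide (40 µg/ml in RNase A buffer, 30 min, room temperature). Flow cytometry gave the fractions in G1, S and G2/M; three independent experiments.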

[7] = organism: Mus musculus; experiment: Activation of Wnt3a/beta-catenin in mouse 3T3L1 cells assessed as down-regulation of CDK4 expression at 20 uM after 16 to 24 hrs by Western blot analysis; type: cell-based
Summary of the method: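 3T3-L1 cells given MDI differentiation media (0.5 mM IBMX, 5 µg/ml insulin, 250 nM dexamethasone) with or without 20 µM compound. Proteins isolated at 16 and 24 h and probed by Western blot for CDK2, CDK4, CDK6, cyclin D1 and D3. Densitometry normalized to actin, n=3, mean ± SD, Student t test.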

[8] = organism: Mus musculus; experiment: Activation of Wnt3a/beta-catenin in mouse 3T3L1 cells assessed as increase in BMP2 mRNA expression at 20 uM by qRT-PCR analysis; type: cell-based
Summary of the method: (§3)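 3T3-L1 cells differentiated with IBMX/dexamethasone/insulin media with or without 20 µM compound over the differentiation period. RNA extracted with TRIZOL, 500 ng reverse-transcribed to cDNA, then quantitative real-time PCR. Three independent experiments run in triplicate, mean ± SD, one-way ANOVA with Bonferroni posttest.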

[9] = organism: Mus musculus; experiment: Activation of Wnt3a/beta-catenin in mouse 3T3L1 cells assessed as increase in CREB mRNA expression at 20 uM by qRT-PCR analysis; type: cell-based; summary of the method: as §3
[10] = system: 3T3-L1; experiment: Induction of Wnt10a mRNA expression in mouse 3T3L1 cells at 20 uM by qRT-PCR analysis; type: functional, cell-based
Summary of the method: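 3T3-L1 cells induced with MDI differentiation medium with or without 20 µM. RNA isolated with TRIzol and 500 ng reverse-transcribed to cDNA for real-time PCR. n=3 with triplicates, mean ± SD; one-way ANOVA with Bonferroni post-test.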

[11] = organism: Mus musculus; experiment: Activation of Wnt3a/beta-catenin in mouse 3T3L1 cells assessed as down-regulation of PPARgamma expression at 20 uM after 2 to 6 days in presence of FH353 by Western blot analysis; type: cell-based
[12] = system: Syrian golden hamster; experiment: Anti-dyslipidemic activity in high fat diet-induced dyslipidemia Syrian Golden hamster model assessed as reduction in serum LDL levels at 100 mg/kg, po administered for 1 week followed by overnight fasting post last dose by clinical bio-analyzer analysis; type: functional, organism-based; conditions: Mesocricetus auratus
Summary of the method: (§4)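 Male Syrian golden hamsters (8–10 wk, 100–120 g), 4 per group, given 45% kcal HFD for 4 days, then 100 mg/kg p.o. in 0.5% NaCMC daily for one week alongside HFD. Blood taken from retro-orbital plexus after overnight fast. TG, HDL, LDL, ALT, AST measured on a clinical bio-analyzer and NEFA by kit. Mean ± SEM, one-way ANOVA with Bonferroni.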

[13] = system: Syrian golden hamster; experiment: Anti-dyslipidemic activity in high fat diet-induced dyslipidemia Syrian Golden hamster model assessed as decrease in serum AST levels at 100 mg/kg, po administered for 1 week followed by overnight fasting post last dose by clinical bio-analyzer analysis; type: functional, organism-based; conditions: Mesocricetus auratus; summary of the method: as §4
[14] = system: Syrian golden hamster; experiment: Anti-adipogenic activity in high fat diet-induced dyslipidemia Syrian Golden hamster model assessed as decrease in PPARgamma levels in eWAT at 100 mg/kg, po administered for 1 week by Western blot analysis; type: functional, organism-based; conditions: Mesocricetus auratus
Summary of the method: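 Male Syrian golden hamsters (8–10 wk, 100–120 g) fed 45% kcal HFD for 4 days, then dosed orally at 100 mg/kg in 0.5% NaCMC for one week, n=4 per group. Fenofibrate 100 mg/kg p.o. used as positive control. Epididymal WAT proteins Western blotted, three independent experiments.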

[15] = system: Syrian golden hamster; experiment: Induction of reverse cholestrol transport in high fat diet-induced dyslipidemia Syrian Golden hamster model assessed as increase in ABCG5 mRNA expression in eWAT at 100 mg/kg, po administered for 1 week by qRT-PCR analysis; type: functional, organism-based; conditions: Mesocricetus auratus
[16] = system: Syrian golden hamster; experiment: Induction of reverse cholestrol transport in high fat diet-induced dyslipidemia Syrian Golden hamster model assessed as reduction in adipocyte hypertrophy at 100 mg/kg, po administered for 1 week by H and E staining based assay; type: functional, organism-based; conditions: Mesocricetus auratus; summary of the method: as §1
[17] = organism: Mus musculus; experiment: Activation of Wnt3a/beta-catenin in differentiated mouse 3T3L1 cells assessed as down-regulation of C/EBPalpha protein expression at 20 uM after 16 to 24 hrs by Western blot analysis
Summary of the method: (§5)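 3T3-L1 preadipocytes grown to confluence in high-glucose DMEM/10% FBS, then given differentiation media (0.5 mM IBMX, 5 µg/ml insulin, 250 nM dexamethasone) with or without 20 µM compound. Protein isolated at set time points, lysed with protease/phosphatase inhibitors, BCA-quantified, resolved by 8–12% SDS-PAGE, immunoblotted with ECL detection. β-actin loading control, densitometry normalized to actin, n=3.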

[18] = organism: Mus musculus; experiment: Activation of Wnt3a/beta-catenin in differentiated mouse 3T3L1 cells assessed as upregulation of phosphorylated LRP6 expression at 20 uM after 16 to 24 hrs by Western blot analysis; summary of the method: as §5

Cc1ccc(S(=O)(=O)N(Cc2cn(Cc3cccc(F)c3F)nn2)Cc2cn(S(=O)(=O)c3ccc(C)cc3)c3ccccc23)cc1
Activity [1]: Active
Activity [2]: Active
inhibition at 20 µM [3]: 71.5%
Activity [4]: Active
Activity [5]: Active
Activity [6]: Active
Activity [7]: Active
Activity [8]: Active
Activity [9]: Active
Activity [10]: inactive
Activity [11]: inactive
Activity [12]: Active
Activity [13]: Active
Activity [14]: Active
Activity [15]: Active
Activity [16]: Active
Activity [17]: Active
Activity [18]: Active
